These results are taken from ChEMBL document CHEMBL1121474, “Peptidoaminobenzophenones, a novel class of ring-opened derivatives of 1,4-benzoidazepines” (J Med Chem, 1980).

Data set [1] is filed under the species Mus musculus. The experiment in a line: Minimum effective dose (MED) required for the potentiation of thiopental sodium induced loss of the righting reflex. Type of data set: functional. To be noted: read-out: MED. The method, boiled down: (§1)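 Five mice per group dosed orally; 60 min later challenged with thiopental sodium 35 mg/kg intravenously. Minimum effective dose potentiating thiopental-induced anesthesia determined.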

The species entered for data set [2] is Mus musculus. The experiment in a line: Dose required to prevent convulsion and death in 50% of mice during a 2 hr observation was obtained by graphical interpolation anti-pentylenetetrazole. The format is functional. A digest of the protocol:
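Groups of five mice dosed orally, then challenged 60 min later with 125 mg/kg pentylenetetrazol subcutaneously. ED50 = dose preventing convulsion and death in 50% of animals over a 2 h observation, by graphical interpolation.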

A short description of data set [3]: (§2) Lethal dose (LD50) required to inhibit the spontaneous motor activity. The format is toxicity, organism-based. To be noted: mouse, in vivo. The method, boiled down:
(§3)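 Acute oral toxicity in mice, groups of one to three animals, deaths assessed on day 7 after administration. LD50 by graphical interpolation.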

The species entered for data set [4] is Mus musculus. The experiment in a line: Effective dose required for 50% reduction of the control response was obtained by graphical interpolation rotarod performance. Type of data set: functional. A digest of the protocol:
(§4)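 Oral dosing in mice; rod rotating at 5 rpm tested at 60 min after dosing, counting animals falling off within 2 min. ED50 by graphical interpolation.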
(In the rotarod test animals must keep their balance on a rotating rod.)

The species entered for data set [5] is Mus musculus. The experiment in a line: Effective dose required for 50% reduction of the control response in mice was obtained by graphical interpolation rotarod performance. Type of data set: functional. A digest of the protocol: as §4
The species entered for data set [6] is Mus musculus. The experiment in a line: Antifighting activity was measured by the antagonism against foot-shock induced fighting. The format is functional. A digest of the protocol:
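Mice dosed orally; pairs confined under inverted glass enclosure and given foot shock (5 Hz, 2 ms, DC 50 V); pairs with 15-20 fighting episodes in 3 min selected. Five pairs per dose; responses counted before and at 60 min after dosing. ED50 (50% inhibition) by graphical interpolation.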

Data set [7] in a line: Lethal dose (LD50) required to inhibit the spontaneous motor activity. The format is toxicity, organism-based. To be noted: mouse, in vivo. The method, boiled down: as §3
The test system of data set [8] is Mus musculus. The experiment in a line: Spontaneous motor activity of mice was estimated after 60 minutes of oral administration. Type of data set: functional. Set-up: unit not given here. The method, boiled down: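 Oral dosing in mice; activity quantitated with an activity meter over 10 min starting 60 min after dosing. Five groups of three mice per dose.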

The species named for data set [9] is Mus musculus. The experiment in a line: Minimum effective dose (MED) required for the potentiation of thiopental sodium induced loss of the righting reflex (Students t test). The format is functional. To be noted: read-out: MED. A digest of the protocol:
as §1

The subject of data set [10] is Mus musculus. Described as §2. Type of data set: functional. A digest of the protocol:
as §3

By ED50 is commonly meant the dose that gives a 50% effect, or the effect in half of the subjects. The LD50 is the dose expected to kill half of the subjects tested.

For `NCC(=O)NCC(=O)Nc1ccc(Cl)cc1C(=O)c1ccccc1Cl`, the minimal effective dose in data set [1] came to 10 mg/kg. Besides, the ED50 is 22 mg/kg in [2] and above 100 mg/kg in data set [4]. Besides, the LD50 in data set [3] is above 1000 mg/kg.

Consider `NCC(=O)NCC(=O)Nc1ccc(Cl)cc1C(=O)c1ccccn1`, for which the ED50 in data set [2] was found to be 2.8 mg/kg; in [4] it was 59.5 mg/kg.

Consider `NCC(=O)NCC(=O)Nc1ccc(Cl)cc1C(=O)c1ccccc1`, for which the ED50 in [5] was determined as 52.4 mg/kg; in data set [2], 14.1 mg/kg. Besides, the minimal effective dose in [1] was found to be 25 mg/kg. Besides, the “ED50 for inhibition of foot-shock induced fighting” value (“ED50 for inhibition” below) in data set [6] was 14.6. Moreover, the LD50 in data set [7] was above 1000 mg/kg.

Turning to `CCN(CC)CCN(C(=O)CNC(=O)CN)c1ccc(Cl)cc1C(=O)c1ccccc1`, the minimal effective dose in data set [1] amounted to 5 mg/kg. Moreover, the ED50 is 5.7 mg/kg in data set [2] and above 100 mg/kg in [4]. The compound further returned an LD50 in data set [3] above 1000 mg/kg.

Turning to `CN(C(=O)CNC(=O)[C@H](N)Cc1ccccc1)c1ccc(Cl)cc1C(=O)c1ccccc1Cl`, the minimal effective dose in [1] was 10 mg/kg. Also, in data set [8], the Activity was above 50. For the same compound, the values for the ED50 in data set [2] and in data set [4] were 4.8 mg/kg and 77.1 mg/kg, respectively. The “ED50 for inhibition” value in data set [6] turned out to be 20.4. Besides, the LD50 in [3] was above 1000 mg/kg.

Turning to `CCN(CC)CCN(C(=O)CNC(=O)CN)c1ccc(Cl)cc1C(=O)c1ccccc1F`, the Activity in data set [8] is recorded as 25. In addition, the 50% effective dose (ED50) in data set [2] turned out to be 1.98 mg/kg; in [4], 50.8 mg/kg. In addition, the “ED50 for inhibition” value in data set [6] worked out at 9.4. In data set [3], this compound had an LD50 above 1000 mg/kg.

On to `CC(C)N(C(=O)CNC(=O)CN)c1ccc(Cl)cc1C(=O)c1ccccc1`, for which the values for the ED50 in data set [2] and in [4] were 15.8 mg/kg and above 100 mg/kg, respectively. The compound further returned an LD50 in data set [7] above 1000 mg/kg.

In the case of `CN(C(=O)CNC(=O)[C@@H](N)Cc1ccccc1)c1ccc(Cl)cc1C(=O)c1ccccc1Cl`, in [1], the minimal effective dose came to 1 mg/kg. In data set [8], the Activity is above 50. Moreover, the ED50 in data set [2] came out at 1 mg/kg; in data set [4] it was 52.2 mg/kg. Moreover, in data set [6], the “ED50 for inhibition” value is recorded as 10.2. In addition, the LD50 in data set [3] was above 1000 mg/kg.

Regarding `CC(C)C(N)C(=O)NCC(=O)N(C)c1ccc(Cl)cc1C(=O)c1ccccc1Cl` (stereo unspecified), in data set [8], the Activity is on record as above 25. Also, the values for the 50% effective dose (ED50) in data set [2] and in data set [4] were 1.6 mg/kg and above 100 mg/kg, respectively. The LD50 in data set [3] came out at 750 mg/kg.

With `CN(C(=O)CNC(=O)C(N)Cc1ccccc1)c1ccc(Cl)cc1C(=O)c1ccccc1` (stereo unspecified), the minimal effective dose in [1] worked out at 5 mg/kg. Moreover, in data set [8], the Activity was 23.4. Moreover, the ED50 in data set [2] was 3.9 mg/kg; in data set [4], 70.7 mg/kg. Further, in [6], the “ED50 for inhibition” value came to 15.1. This compound also came in with an LD50 in data set [3] above 1000 mg/kg.

For the compound `CC(C)CC(N)C(=O)NCC(=O)Nc1ccc(Cl)cc1C(=O)c1ccccc1` (stereo unspecified), the minimal effective dose in data set [1] was 25 mg/kg. Further, the ED50 in data set [2] was 15.9 mg/kg; in data set [4], above 100 mg/kg. In addition, in [3], the LD50 is above 1000 mg/kg.

On to `CN(C(=O)CNC(=O)CN)c1ccc(Cl)cc1C(=O)c1ccccc1F`, for which the minimal effective dose in [1] stood at 0.1 mg/kg. In data set [8], the Activity is listed as 3.1. Besides, the results for the ED50 in [2] and in data set [4] were 0.3 mg/kg and 16.7 mg/kg, respectively. In addition, the “ED50 for inhibition” value in data set [6] is 1.6. This compound had an LD50 in data set [3] above 1000 mg/kg.

For the compound `CCc1cc(C(=O)c2ccccc2)c(NC(=O)CNC(=O)CN)s1`, the ED50 in [2] and in data set [4] was above 100 mg/kg throughout.

For `CC(C)C(N)C(=O)NCC(=O)N(C)c1ccc(Cl)cc1C(=O)c1ccccc1` (stereo unspecified), in [1], the minimal effective dose came to 10 mg/kg. The Activity in data set [8] is given as above 50. The figures for the ED50 in data set [2] and in data set [4] were 3.4 mg/kg and 73.5 mg/kg, respectively. Moreover, the “ED50 for inhibition” value in data set [6] is given as 21.5. In data set [3], this compound registered an LD50 above 1000 mg/kg.

In the case of `CC(N)C(=O)NCC(=O)Nc1ccc(Cl)cc1C(=O)c1ccccc1` (stereo unspecified), the LD50 in [3] was above 1000 mg/kg.

For `CN(C(=O)CNC(=O)C(N)Cc1ccccc1)c1ccc(Cl)cc1C(=O)c1ccccc1Cl` (stereo unspecified), the minimal effective dose in data set [1] is 5 mg/kg. Besides, the Activity in data set [8] is 5.5. Also, the ED50 in data set [2] came out at 1.6 mg/kg; in [4], 37.5 mg/kg. The “ED50 for inhibition” value in data set [6] is 17.1. The 50% lethal dose (LD50) in [3] is above 1000 mg/kg.

Regarding `CC(C)C(N)C(=O)NCC(=O)Nc1ccc(Cl)cc1C(=O)c1ccccc1` (stereo unspecified), the ED50 in [2] is 27.4 mg/kg; in data set [4], above 100 mg/kg. The compound also registered an LD50 in data set [3] above 1000 mg/kg.

As for `CN(C(=O)CNC(=O)CN)c1ccc(Cl)cc1C(=O)c1ccccc1`, in data set [1], the minimal effective dose turned out to be 2.5 mg/kg. Besides, in [8], the Activity was 15.1. The ED50 in [2] came out at 1 mg/kg; in data set [4], 29.4 mg/kg. In data set [6], the “ED50 for inhibition” value is 10.5. Also, the LD50 in data set [3] amounted to 750 mg/kg.

Regarding `NC(C(=O)NCC(=O)Nc1ccc(Cl)cc1C(=O)c1ccccc1)c1ccccc1` (stereo unspecified), the 50% effective dose (ED50) in [2] was 27.4 mg/kg; in data set [4] it was above 100 mg/kg. For the same compound, in [3], the LD50 is above 1000 mg/kg.

With `CNC1=Nc2ccc(Cl)cc2C(c2ccccc2)=[N+]([O-])C1` [CHLORDIAZEPOXIDE], the Activity in data set [8] is 56.09. Also, the ED50 in [2] was determined as 2.71 mg/kg; in data set [4], 82.3 mg/kg. For the same compound, the minimal effective dose in data set [9] is 2.5 mg/kg. In [10], this compound showed an LD50 of 1080 mg/kg.

With `CN1C(=O)CN=C(c2ccccc2)c2cc(Cl)ccc21` [DIAZEPAM], the Activity in [8] is 8.45. The minimal effective dose in [9] came to 0.5 mg/kg. The same compound came in with an ED50 in data set [4] of 17.7 mg/kg.

For the compound `CN(C(=O)CNC(=O)CN)c1ccc(Cl)cc1C(=O)c1ccccc1Cl` [LORZAFONE ANHYDROUS], in data set [1], the minimal effective dose amounted to 0.5 mg/kg. Also, in data set [8], the Activity is 1.4. In addition, the values for the ED50 in data set [2] and in data set [4] were 0.56 mg/kg and 35.4 mg/kg, respectively. Further, the “ED50 for inhibition” value in [6] is 3.2. In [3], this compound came in with an LD50 above 1000 mg/kg.
